Source: ChEMBL document CHEMBL4689842, “EUbOPEN Chemogenomics Library wave 1” (2021)
Values joined by “and” are separate entries in the source; they are usually repeats but may differ in a detail not shown here. Equal entries are not always repeated.

Test system: Fibroblast
Test: Multiplex assay against human fibroblast
Type: toxicity, cell-based
Outline: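 Hoechst33342, BioTracker Green Microtubule Cytoskeleton Dye, MitoTracker Red and Annexin V Alexa Fluor 680 were added to live cells at seeding, and imaging on a CQ1 microscope at 37°C and 5% CO2 followed compound addition. Gating by CellPathfinder machine learning separated cells into Hoechst high-intensity objects or normal cells, then normal cells into healthy, pyknosed or fragmented nuclei, then pyknosed cells into mitotic or apoptotic. Per cents of healthy-nucleus cells are reported for the tubulin, mitochondrial-mass and membrane-permeability phenotypes.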

[1] = 12 h, 10 µM, compound concentration 10 uM, replicate 1
[2] = 12 h, 10 µM, compound concentration 10 uM, replicate 2
[3] = 24 h, 10 µM, compound concentration 10 uM, replicate 1
[4] = 24 h, 10 µM, compound concentration 10 uM, replicate 2
[5] = 12 h, 1 µM, compound concentration 1 uM, replicate 1
[6] = 12 h, 1 µM, compound concentration 1 uM, replicate 2
[7] = 24 h, 1 µM, compound concentration 1 uM, replicate 1
[8] = 24 h, 1 µM, compound concentration 1 uM, replicate 2

## CN(c1ccccc1CNc1nc(Nc2ccc3c(c2)CC(=O)N3)ncc1C(F)(F)F)S(C)(=O)=O
[1]
  Population Apoptotic (%): 77% and 66%
  Population Fragmented Nuclei (%): 25% and 30%
  Population Healthy Nuclei (%): 60% and 55%
  Population Hoechst High Intensity Objects (%): 16% and 14%
  Population Mitotic Cells (%): 22% and 33%
  Population Normal (%): 83% and 85%
  Population Pyknosed Nuclei (%): 13% and 14%
  Total Cell Count: 189 and 148
[2]
  Population Fragmented Nuclei (%): 56% and 49%
  Population Healthy Nuclei (%): 38% and 25%
  Population Hoechst High Intensity Objects (%): 39% and 31%
  Population Mitochondria Different-Phenotype (%): 5% and 14%
  Population Mitotic Cells (%): 100% and 64%
  Population Normal (%): 60% and 68%
  Total Cell Count: 83 and 80
[3]
  Population Apoptotic (%): 70% and 91%
  Population Fragmented Nuclei (%): 26% and 36%
  Population Healthy Nuclei (%): 55% and 54%
  Population Hoechst High Intensity Objects (%): 14% and 18%
  Population Membrane Permeable-Phenotype (%): 11%
  Population Normal (%): 85% and 81%
  Population Pyknosed Nuclei (%): 18% and 9%
  Total Cell Count: 176 and 163
[4]
  Population Fragmented Nuclei (%): 43% and 49%
  Population Healthy Nuclei (%): 47% and 28%
  Population Hoechst High Intensity Objects (%): 36% and 30%
  Population Membrane Permeable-Phenotype (%): 18% and 20%
  Population Mitochondria Different-Phenotype (%): 13% and 26%
  Population Normal (%): 63% and 69%
  Population Pyknosed Nuclei (%): 8% and 22%
  Total Cell Count: 73 and 76

## O=c1[nH]c2ccccc2n1C1CCN(Cc2ccc(-c3[nH]c4cc5ncnc5cc4nc3-c3ccccc3)cc2)CC1
[5]
  Population Apoptotic (%): 66%
  Population Fragmented Nuclei (%): 45%
  Population Healthy Nuclei (%): 43%
  Population Hoechst High Intensity Objects (%): 17%
  Population Membrane Permeable-Phenotype (%): 6%
  Population Mitochondria Different-Phenotype (%): 3%
  Population Mitotic Cells (%): 33%
  Population Normal (%): 82%
  Population Pyknosed Nuclei (%): 11%
  Population Tubulin-Different-Phenotype (%): 18%
  Total Cell Count: 251
[6]
  Population Apoptotic (%): 83%
  Population Fragmented Nuclei (%): 72%
  Population Healthy Nuclei (%): 19%
  Population Hoechst High Intensity Objects (%): 31%
  Population Membrane Permeable-Phenotype (%): 15%
  Population Mitochondria Different-Phenotype (%): 0%
  Population Mitotic Cells (%): 16%
  Population Normal (%): 68%
  Population Pyknosed Nuclei (%): 8%
  Population Tubulin-Different-Phenotype (%): 23%
  Total Cell Count: 99
[1]
  Population Apoptotic (%): 67%
  Population Fragmented Nuclei (%): 50%
  Population Healthy Nuclei (%): 37%
  Population Hoechst High Intensity Objects (%): 55%
  Population Membrane Permeable-Phenotype (%): 33%
  Population Mitochondria Different-Phenotype (%): 4%
  Population Mitotic Cells (%): 32%
  Population Normal (%): 44%
  Population Tubulin-Different-Phenotype (%): 87%
  Total Cell Count: 524
[2]
  Population Apoptotic (%): 70%
  Population Fragmented Nuclei (%): 46%
  Population Healthy Nuclei (%): 40%
  Population Hoechst High Intensity Objects (%): 48%
  Population Membrane Permeable-Phenotype (%): 27%
  Population Mitochondria Different-Phenotype (%): 12%
  Population Mitotic Cells (%): 30%
  Population Normal (%): 51%
  Population Pyknosed Nuclei (%): 12%
  Population Tubulin-Different-Phenotype (%): 72%
  Total Cell Count: 158
[7]
  Population Apoptotic (%): 45%
  Population Fragmented Nuclei (%): 43%
  Population Healthy Nuclei (%): 40%
  Population Hoechst High Intensity Objects (%): 20%
  Population Membrane Permeable-Phenotype (%): 8%
  Population Mitochondria Different-Phenotype (%): 5%
  Population Mitotic Cells (%): 54%
  Population Normal (%): 79%
  Population Pyknosed Nuclei (%): 15%
  Population Tubulin-Different-Phenotype (%): 16%
  Total Cell Count: 268
[8]
  Population Apoptotic (%): 62%
  Population Fragmented Nuclei (%): 70%
  Population Healthy Nuclei (%): 17%
  Population Hoechst High Intensity Objects (%): 31%
  Population Membrane Permeable-Phenotype (%): 0%
  Population Mitochondria Different-Phenotype (%): 27%
  Population Mitotic Cells (%): 37%
  Population Normal (%): 68%
  Population Pyknosed Nuclei (%): 12%
  Population Tubulin-Different-Phenotype (%): 36%
  Total Cell Count: 94
[3]
  Population Apoptotic (%): 70%
  Population Fragmented Nuclei (%): 44%
  Population Healthy Nuclei (%): 45%
  Population Hoechst High Intensity Objects (%): 62%
  Population Membrane Permeable-Phenotype (%): 20%
  Population Mitochondria Different-Phenotype (%): 14%
  Population Mitotic Cells (%): 29%
  Population Normal (%): 37%
  Population Pyknosed Nuclei (%): 10%
  Population Tubulin-Different-Phenotype (%): 65%
  Total Cell Count: 437
[4]
  Population Apoptotic (%): 56%
  Population Fragmented Nuclei (%): 40%
  Population Healthy Nuclei (%): 36%
  Population Hoechst High Intensity Objects (%): 51%
  Population Membrane Permeable-Phenotype (%): 24%
  Population Mitochondria Different-Phenotype (%): 28%
  Population Mitotic Cells (%): 43%
  Population Normal (%): 48%
  Population Pyknosed Nuclei (%): 23%
  Population Tubulin-Different-Phenotype (%): 40%
  Total Cell Count: 143
